ERAP1 HTS inh = ERAP1 (human) enzyme inhibition. inhibition, % at 10.7 µM. recombinant ERAP1, Leu-AMC fluorescence, 60 min. 340,000 tested, 0.15% active. Q9NZ08;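 active = mean replicate inhibition of at least 30%, or all replicates individually reaching that 30% level; inactive = mean below 30% and not every replicate reaching it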;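 note: 0% = neutral control wells and 100% = L-leucinethiol positive control wells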
Cneo AK release = causes C. neoformans cell lysis; adenylate kinase release luminescence, 4 h; normalised: neutral wells 0, clomiphene wells 100; lysis activity, % at 15 µM; 360,000 tested, 0.2% active;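 active = mean lysis activity across replicates of at least 80%, whatever share of replicates individually reach that level; inactive = mean lysis activity below 80%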
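Assay system: Cryptococcus neoformans yeast cells / Dosing: single-point compound dose / Timing: 4 h at 37 °C static, read 1 h later / Measured by: luminescence of released adenylate kinase using an AK detection reagent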
HIV Env fusion = inhibitors of HIV Env-mediated cell fusion; 360,000 tested, 1.1% active; inhibition, % at 12.3 µM; HeLa-JRFL Env/CEM21 cell fusion, luciferase;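 active = mean replicate inhibition score of at least 50 and every replicate individually at or above 50; inconclusive = only one of the two criteria met; inactive = mean below 50 and not all replicates reaching 50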;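 note: 0% = plate neutral controls and 100% = maraviroc near 300 nM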
Wnt act = activates Wnt/beta-catenin signaling in a reporter cell assay. activator, plate reader. activation, % at 9.35 µM. AID 743398. 300,000 tested, 1.2% active; in the data active = activation above about 30%, passing the limit was not always enough; inconclusive = no clear call, values can overlap the other calls;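 note: 0% = neutral control wells and 100% = positive control wells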
esBAF inh = SWI/SNF esBAF complex inhibition. AID 602393. reporter increase, % at 12.5 µM. 350,000 tested, 2% active. mouse ES cells, Bmi1-luciferase knock-in reporter, 24 h; 100% = twice the neutral-well signal; in the data active = activation above about 40%; inconclusive = no clear call, values can overlap the other calls;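 note: 0% = median of the plate's neutral control wells and 100% = double that signal; a rise in the Bmi1 reporter signal indicates esBAF inhibition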
MITF TRPM1 HTS = increases MITF-driven TRPM1 promoter luciferase signal | SK-MEL-5 TRPM1-promoter luciferase, 24 h; % of positive control, neutral wells = 0 | activation, % at 12.5 µM | 300,000 tested, 0.75% active | AID 588334;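 active = mean activation of at least 80% with every replicate also reaching 80%; inconclusive = mean reaches 80% but some replicate falls short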;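 note: 0% = neutral control wells and 100% = parthenolide positive control wells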
* = called active by the depositor; ? = inconclusive; . = no result shown; ! = not active in a repeat; [ ] = dose if it differs, or a comment. In the library only some 3.5% were active in any assay of this set; here they are far more common.

SMILES	ERAP1 HTS inh	Cneo AK release	HIV Env fusion	Wnt act	esBAF inh	MITF TRPM1 HTS
COCC(=O)Nc1ccc2c(c1)OC[C@H](C)N(C(=O)Cc1cccnc1)C[C@@H](C)[C@H](OC)CN(C)C2=O	-3	.	.	.	.	.
Cc1ccc(/C(N)=N/OC(=O)CCc2ccccc2)cc1	-4	-4	.	10	60*	50
Cc1ccc2cc3c(N)c(C(=O)Nc4c(C)[nH]c(=O)[nH]c4=O)sc3nc2c1	.	7	-12	.	.	-11
Cc1cc(Cl)c2oc(C(=O)N3CCN(C(=O)c4ccco4)CC3)c(C)c2c1	-1	0	-17	16	52*	58
O=C(NC1CCCCC1)C(c1ccc(Cl)cc1)N(C(=O)c1cnccn1)c1ccc2c(c1)OCO2 (centres undefined)	.	.	83*	-1	.	-10
COc1ccc(C(=O)Nc2nc3ccccc3s2)c(OC)c1	1	-4	79*	-9	-85	.
Cc1ccc(C)c(N(C(=O)c2nsc(Cl)c2Cl)C(C(=O)NC2CCCC2)c2ccc(O)cc2)c1 (centres undefined)	.	0	89*	.	4	-3
Nn1c(SCc2cccc(F)c2)nnc1-c1cccnc1	7	.	18	7	2	.
C[C@H]1CCCCO[C@@H](CN(C)C(=O)Nc2ccccc2)[C@@H](C)CN([C@@H](C)CO)C(=O)c2cc(NC(=O)Nc3ccc4c(c3)OCO4)ccc2O1	1	-3	-6[16.7 µM]	.	44*	.
COC(=O)c1sccc1N/N=C/c1ccc(OC)c(OC)c1OC	-6	-2	-59	13	52*	70
Oc1ccc(C=NNc2ccccn2)c(O)c1	-3	.	69*	12	.	2
O=C(/C=C/c1ccc(Cl)cc1Cl)Nc1ccncc1	.	.	-178	30	.	51
C[C@@H]1CN([C@H](C)CO)C(=O)c2cc(/C=C/c3ccccc3)cnc2O[C@@H]1CN(C)S(C)(=O)=O	-1	87*	-7[16.7 µM]	.	2	.
[O-][n+]1c2ccccc2c2n1CCN1CCOC21c1ccc(Cl)cc1 (centres undefined)	.	3	-19	?	60*	4
COCCNC(=O)c1noc2c1CCc1cc(OC)ccc1-2	.	-1	-152	.	36	77
C[C@H](CO)N1C[C@H](C)[C@H](CN(C)C(=O)Nc2ccccc2F)Oc2cc(-c3ccc(C(=O)N(C)C)cc3)ccc2S1(=O)=O	-1	6	-4[16.7 µM]	.	2	.
O=C(NCCC1=CCCCC1)c1cc(S(=O)(=O)N2CCOCC2)ccc1Cl	-1	.	36	-1	.	-11
COc1cccc(S(=O)(=O)N(C)C[C@@H]2OCc3ccccc3-c3ccccc3C(=O)N([C@@H](C)CO)C[C@@H]2C)c1	-2	100*	33[16.7 µM]	.	1	.
Cc1ccc(/C=C/C(=O)Nc2ncc(C)s2)o1	5	.	-71	-1	.	101*
CC1CCN(C(=O)CSc2nc3ccccc3[nH]2)CC1	-2	-4	.	20	51*	?
CCCNC(=O)c1ccc2c(=O)c(O)c(-c3ccc(C)cc3)[nH]c2c1	0	-3	43	-3	-54	-40
CC(=O)c1sc(Nc2ccc3c(c2)OCO3)nc1C	3	-3	-38	?	47*	.
CCOP(=O)(OCC)c1nc(-c2cccc3ccccc23)oc1NCCc1ccc(OC)cc1	1	1	63*	-6	-8	7
CO[C@H]1CN(C)C(=O)c2ccc(NS(=O)(=O)c3ccccc3Cl)cc2OC[C@H](C)NC[C@@H]1C	-1	-6	-59[16.7 µM]	.	5	.
Cc1ccc(NC(=O)Cn2nnc3ccccc32)cc1	0	-2	-33	12	.	55
SMILES	ERAP1 HTS inh	Cneo AK release	HIV Env fusion	Wnt act	esBAF inh	MITF TRPM1 HTS
C#CCCc1cscc1/C=[N+](\[O-])c1ccc(C(=O)OCC)cc1	-4	1	-26	1	62*	34
COc1ccc(CNC(=O)N(C)C[C@@H]2OCc3ccccc3-c3ccccc3C(=O)N([C@@H](C)CO)C[C@H]2C)cc1	2	-2	16[16.7 µM]	.	0	.
COCCOC(=O)N1C(=O)[C@@]2(c3cc(C#Cc4ccc(OC)cc4)ccc31)[C@H](C(=O)N1CCN(c3ncccn3)CC1)[C@H]1C(=O)O[C@H](c3ccccc3)[C@H](c3ccccc3)N1[C@@H]2c1ccccc1OCCO	0	2	-9[16.7 µM]	.	.	.
COc1cc(COC(C)=O)ccc1OC(C)=O	1	8	-4[16.7 µM]	.	.	.
O=C(C#Cc1ccccc1)Nc1cccc(F)c1	-1	-4	?	-4	-77	.
Cc1noc(C)c1NC(=O)Nc1ccc2c(c1)CC(=O)N([C@@H](C)CO)C[C@@H](C)[C@H](CN(C)Cc1ccccc1)O2	1	-4	-11[16.7 µM]	.	6	.
c1ccc(CN2CCOCC2)nc1	1	.	6	-4	.	6
CC(=O)c1sc(NCc2ccccc2)nc1C	1	-2	-13	5	21	28
Cc1ccc2cc3c(N)c(C(=O)N4CCOCC4)sc3nc2c1	.	.	-272	59*	.	11
CC(=O)NC1C(OCc2ccccc2)OC(CO)C(OC(C)=O)C1OC(C)=O (centres undefined)	.	0	7	36*	.	-5
O=C(/C=C\N1CCOCC1)c1ccc(Br)cc1	0	11	-24	10	47*	13
C[C@H]1CN([C@@H](C)CO)C(=O)c2cc(-c3cccnc3)cnc2O[C@H]1CN(C)C(=O)Nc1ccccc1	-2	47	.	.	0	.
CC(=O)Nc1ccc2c(c1)C(=O)N(C)[C@@H]1CC[C@@H](CC(=O)NC3CCCCC3)O[C@H]1CO2	.	-4	12[16.7 µM]	.	-6	.
C[C@@H]1CN([C@H](C)CO)C(=O)c2cccc(NC(=O)c3ccc(-c4nccs4)cc3)c2O[C@@H]1CN(C)C(=O)Nc1ccc2c(c1)OCO2	-1	1	.	.	2	.
CC(=O)N1CC2(CC(c3ccccc3F)=NO2)CN1c1ccc(Cl)cc1 (centres undefined)	.	.	-20	-2	55*	.
C[C@@H]1CN([C@@H](C)CO)C(=O)c2cccc(NC(=O)c3nc4ccccc4s3)c2O[C@@H]1CN(C)C(=O)Nc1ccccc1	-4	1	-33[16.7 µM]	.	5	.
Cn1c(-c2ccccc2)c(C(=O)CCl)c2ccccc21	-4	.	64*	6	.	-92
C[C@H](CO)N1C[C@H](C)[C@@H](CN(C)C(=O)c2cccnc2)Oc2ncc(-c3ccc(C#N)cc3)cc2C1=O	.	0	1[16.7 µM]	.	-10	.
CCN1CCN(c2ccc(S(=O)(=O)N3CCCCC3)cc2NC(=O)Cc2c(F)cccc2Cl)CC1	0	11	-2	1	4	5
O=C(NC(=S)Nc1ccccc1Br)c1ccc2c(c1)OCO2	-2	-3	-34	2	.	110*
COc1cccc(C(=O)Nc2ccc3c(c2)C(=O)N(C)C[C@H](OC)[C@@H](C)CN(CCc2ccccc2)[C@H](C)CO3)c1	.	2	55*[16.7 µM]	.	5	.
O=C(Nc1ccccc1Cl)c1ccn[nH]1	.	-1	.	.	52*	12
C=CCn1cccc(C(=O)Nc2ccc(F)cc2)c1=O	3	0	-20	12	67*	56
COc1cccc(S(=O)(=O)N(C)C[C@@H]2OCc3cnnn3CCCC(=O)N([C@H](C)CO)C[C@H]2C)c1	-4	0	-7	0	-3	.

Screening data: PubChem BioAssay, Broad Institute
